Measured values as given in ChEMBL document CHEMBL1817557, “Synthesis and biological evaluation of orally active hypolipidemic agents” (J Med Chem, 2011).
≈ marks a conversion by molar mass, not a printed value.

How the values were obtained:
[1] = Aqueous solubility of the compound in 0.1 M phosphate buffer at pH 5.2 after 4 hrs by HPLC method; assay type: physicochemical
[2] = Aqueous solubility of the compound in 0.2 M phosphate buffer at pH 7.4 after 4 hrs by HPLC method; assay type: physicochemical
[3] = Aqueous solubility of the compound in 0.2 M hydrochloric acid buffer at pH 1.0 after 4 hrs by HPLC method; assay type: physicochemical
Mus musculus [4] = assay: Hypolipidemic activity in Swiss albino mouse assessed as decrease in plasma triglyceride level at 50 mg/kg, po administered daily for 8 days measured on day 9 by spectrophotometry relative to control; assay type: functional; parameters: scale not given: the % may be the effect or the level left
How it was run: (§1)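 Male Swiss albino mice (moderately hypertriglyceridemic model) dosed by oral gavage at 50 mg/kg body weight once daily for 8 days; plasma triglyceride and total cholesterol measured. Percent change calculated relative to vehicle-treated control group; mean ± SE, n = 10 mice per group.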

Mus musculus [5] = assay: Hypolipidemic activity in Swiss albino mouse assessed as decrease in plasma total cholesterol level at 50 mg/kg, po administered daily for 8 days measured on day 9 by spectrophotometry relative to control; assay type: functional; parameters: scale not given: the % may be the effect or the level left; how it was run: as §1
[6] = Aqueous solubility of the compound in 0.1 M boric acid buffer at pH 9.0 after 4 hrs by HPLC method; assay type: physicochemical
[7] = Octanol-buffer partition coefficient, log P of the compound at pH 7.4 by HPLC; assay type: physicochemical
How it was run: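 Partition coefficient determined by HPLC in an octanol–buffer system at pH 7.4, 25 °C.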

[8] = Aqueous solubility of the compound in 0.1 M citric acid buffer at pH 3.0 after 4 hrs by HPLC method; assay type: physicochemical; details: pH 3, 4 h
Mus musculus [9] = assay: Hypolipidemic activity in Swiss albino mouse assessed as change in plasma total cholesterol level at 50 mg/kg, po administered daily for 8 days measured on day 9 by spectrophotometry relative to control; assay type: functional; how it was run: as §1

For `Cc1oc(=O)oc1COC(=O)C(C)(C)Oc1ccc(C(=O)c2ccc(Cl)cc2)cc1`, the solubility at 4 h [1] was 3 ng/mL (≈ 6.96 nM), the solubility at 4 h [2] was 2 ng/mL (≈ 4.64 nM) and the solubility at 4 h ([3]; 0.2 M hydrochloric acid buffer, pH 1) was 230 ng/mL (≈ 534 nM). For the same molecule, the Activity (Mus musculus [4]) was 27.2%, the Activity (Mus musculus [5]) was 11.2% and the solubility at 4 h [6] was 4 ng/mL (≈ 9.28 nM). It also gave a logD [7] of 4.35 and a solubility [8] of 2 ng/mL (≈ 4.64 nM).

`CC(C)(Oc1ccc(C(=O)c2ccc(Cl)cc2)cc1)C(=O)OCCN1CCOCC1` showed a solubility at 4 h [1] of 38000 ng/mL (≈ 88000 nM), a solubility at 4 h [2] of 1920 ng/mL (≈ 4450 nM) and a solubility ([3]; buffer, pH 1, 4 h) of 5 ng/mL (≈ 11.6 nM). It also gave an Activity (Mus musculus [4]) of 27.6%, an Activity (Mus musculus [5]) of 2.4% and a solubility at 4 h [6] of 4800 ng/mL (≈ 11100 nM). For the same molecule, the logD [7] was 3.5 and the solubility [8] was 15 ng/mL (≈ 34.7 nM).

Molecule `CC(C)(C)C(=O)OCOC(=O)C(C)(C)Oc1ccc(C(=O)c2ccc(Cl)cc2)cc1` has a solubility at 4 h [1] of 1 ng/mL (≈ 2.31 nM), a solubility at 4 h [2] of 2 ng/mL (≈ 4.62 nM) and an Activity (Mus musculus [4]) of 45%. For the same molecule, the Activity (Mus musculus [5]) was 9%, the solubility at 4 h [6] was 1 ng/mL (≈ 2.31 nM) and the logD [7] was 4.7.

With `CC(C)OC(=O)OCOC(=O)C(C)(C)Oc1ccc(C(=O)c2ccc(Cl)cc2)cc1` the solubility at 4 h [1] was 2 ng/mL (≈ 4.6 nM), the solubility at 4 h [2] was 2 ng/mL (≈ 4.6 nM) and the Activity (Mus musculus [4]) was 33.1%. It also gave an Activity (Mus musculus [5]) of 7.2%, a solubility at 4 h [6] of 6 ng/mL (≈ 13.8 nM) and a logD [7] of 4.91. It also gave a solubility [8] of 2 ng/mL (≈ 4.6 nM).

`CC(C)OC(=O)OC(C)OC(=O)C(C)(C)Oc1ccc(C(=O)c2ccc(Cl)cc2)cc1` (centres undefined) gave a solubility at 4 h [1] of 1 ng/mL (≈ 2.23 nM), a solubility at 4 h [2] of 1 ng/mL (≈ 2.23 nM) and an Activity (Mus musculus [4]) of 47%. For the same molecule, the Activity (Mus musculus [5]) was 7.7%, the solubility at 4 h [6] was 22 ng/mL (≈ 49 nM) and the logD [7] was 5.43.

With `CC(=O)OC(C)OC(=O)C(C)(C)Oc1ccc(C(=O)c2ccc(Cl)cc2)cc1` (centres undefined) the solubility at 4 h [1] was 3 ng/mL (≈ 7.41 nM), the solubility at 4 h [2] was 2 ng/mL (≈ 4.94 nM) and the Activity (Mus musculus [4]) was 33.1%. For the same molecule, the Activity (Mus musculus [9]) was -3.5%, the solubility at 4 h [6] was 3 ng/mL (≈ 7.41 nM) and the logD [7] was 4.65.

With `CC(C)OC(=O)C(C)(C)Oc1ccc(C(=O)c2ccc(Cl)cc2)cc1` [FENOFIBRATE] the Activity (Mus musculus [4]) was 48.6%, the Activity (Mus musculus [5]) was 5.5% and the logD [7] was 4.78.
